Test system: MS2 coat protein
Assay: apparent Kd, MS2 coat protein; higher = weaker binding; RNA-MaP array; FMN 200 µM where present
Summary of the method: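 The titrant was SNAP-549-labelled MS2 coat protein, run from 0.7 or 1.5 nM in doubling steps to 3 µM. It was applied to designs transcribed by stalled E. coli RNA polymerase on Illumina sequencing-chip clusters, without ligand first and then with constant ligand, in 100 mM Tris-HCl pH 7.5, 80 mM KCl, 4 mM MgCl2, BSA, DTT, yeast tRNA and Tween-20. The apparent Kd is the median of filtered per-cluster binding-curve fits, with green signal normalised to red-channel RNA signal and control-cluster median Fmax.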

[1] = designed as: ON switch for flavin mononucleotide, no ligand
[2] = ligand present: flavin mononucleotide, designed as: ON switch for flavin mononucleotide
[3] = designed as: OFF switch for flavin mononucleotide, no ligand
[4] = ligand present: flavin mononucleotide, designed as: OFF switch for flavin mononucleotide

| Sequence | apparent Kd [1] [nM] | apparent Kd [2] [nM] | apparent Kd [3] [nM] | apparent Kd [4] [nM] |
| --- | --- | --- | --- | --- |
| GGGAGACAUGAGGAUCACCCAUGUGAAAACGUGCGAGGAUAUCUAUGGAAACCAUACUGUAGAGAAGGCGUUUGUC | 88.4 | 46.6 | – | – |
| AAUAUGUUGCAGAAGGUUAUAUUUAUAACGUUCCUCAUGACAUGAGGAUCACCCAUGUAAUUGUUGAAGGAUAUGCAAUAUAUU | – | – | 5.41 | 5.62 |
| AGCUAGUCAGGAUAUACGAACAUGUCAAAAGACGUGAAGGGACAUGAGGAUCACCCAUGUAGAAGGGACUAGCC | – | – | 26.7 | 170 |
| UUGAAUUGAAACAUGAGGAUCACCCAUGUGUCAUAAUUGACAUAGGAUAUGUUUAUACUUUUAAAACAGAAGGAUGACGAUACU | 14.1 | 9.68 | – | – |
| ACUAGAUGAGGAUAUGCAUAUUUUCGUGUUCUUCUAGGUUAACAUGAGGAUCACCCAUGUAGAAGGCGUCUAUA | – | – | 19.7 | 35 |
| GGAUGACAAAGUCAUCCUUAACGAACAUGAGGAUCACCCAUGUAGGAUAUGCUACUCAAAGAGUAGCAGAAGGACAUGUGUCUU | – | – | 31.1 | 159 |
| GUAGCGUAUGUAGGAUAUCGGUCAGUUUCUGAUCGAGAAGGACAUGAGGAUCACCCAUGUAAAUUACCGACUUUGUCGGGCUGC | – | – | 8.06 | 12.4 |
| GGAUCGAAUGUGAGGAUAUGCUGGUCCUUGGAUCAGCAGAAGGCACAUGAGGAUCACCCAUGUGACUAAGAUCC | – | – | 32.7 | 248 |
| CGUACUGAAGUGAGGAUAUUGUCUCGGAUACGAAACAAGAAGGCACAUGAGGAUCACCCAUGUUGACAGUACGA | – | – | 15.8 | 13.1 |
| UUCCCAGCGGGAGGAUAUGGUGCCUUAUUGGUGCUAGAAGGUCCAACAUGAGGAUCACCCAUGUGGGAGUGGUCUAAUGACCUC | 212 | 144 | – | – |
| GACCUACAUGAGGAUCACCCAUGUCAGGAUAUUUAACCGAUGUCACCCAUCGGUCCUUAGAGAAGGGAUGUGGC | – | – | 15 | 14.9 |
| ACAGAGUGAAGACAGGAUAUUCGCGAUGGCACAUGAGGAUCACCCAUGUUUUGAGCACAUAAACAGAAGAAGGGUUAAAACUCAG | 132 | 13.8 | – | – |
| AAGAAACAUGAGGAUCACCCAUGUGAGGAUAUGUAAAAUAAAAUAAAAUAAAUAAUAAACAGAAGGCACAAAGG | – | – | 68 | 76.5 |
| GCGUUGAACGAGAAGGCCACUACAUGAGGAUCACCCAUGUCGUGGAGUAUUGGAGGAUAUCGAUCGGCGUCUCAUGAGGACAUA | – | – | 5.34 | 5.62 |
| UUGUAACGAUUAGGAUAUUAUUAAUAGAACUUUAUGAUAUACAUGAGGAUCACCCAUGUUACUUUUAAGAAGGAAUCGUAUUAU | – | – | 24.4 | 18.3 |
| UUAUUUAUGUAAGGAUAUCGAUGAUAUACGCAUCCGACAUGAGGAUCACCCAUGUUUUAUUUUGUCGAGAAGGUACAUUGUCGG | 57.8 | 57.1 | – | – |
| GGACCGCGCAGAGUUGACGGUCGGCAGGAUAUGACAUGAGGAUCACCCAUGUGAACUCCAUUGGGUCAGAAGGGCCACGACGAA | – | – | 21.1 | 77.3 |
| GUUUACGCAUGAGGAUAUGCUCGCAUUUCAAGAGCAGAAGGUAUGUCUUUAGACAUGAGGAUCACCCAUGUAUUUAUCAUUGAA | 166 | 28.4 | – | – |
| AUCAGUUCGUCAGGAUAUACGUCACUGCGUCAGCAGUGUGGUAAGAUCACAUGAGGAUCACCCAUGUAGAAGGGACGAGCUGAU | – | – | 14 | 214 |
| UGGCUACAUGAGGAUCACCCAUGUCAGGAUAUGCCGUUGGAUUGCCUUCGUCGUUCGGGUAGAAGGGACUGCGG | – | – | 22.1 | 21.5 |
| UGUGUGUCAGGAUAUCGCGCGCGCGCGGAAAUGUGUGUGUGUGAGAAGGGACAUGAGGAUCACCCAUGUGCGCG | – | – | 115 | 263 |
| CGCUGGUGACAGCAUCCAUCAAAACAUGAGGAUCACCCAUGUAGAAGGCUGUACGGUUACCGUACAGAGGAUAUACAAUGAUGA | – | – | 15.9 | 26.4 |
| GCAGCUAAUAUUAUACAUGAGGAUCACCCAUGUUACAUGAGUAAGGAUAUUGAUGAUUAUAUAAACAAGAAGGUACGAAGCUGC | 14.9 | 7.85 | – | – |
| UGCACUAGAUGAGGAUAUGCACAUGAGGAUCACCCAUGUGUGUGCUGCGGUGGUGAUCUGUAAAUGCAGAAGGCAUUCGGGCGG | – | – | 111 | 63.9 |
| AGCUACGUUUCGUAGCAGCUAGGUGAGGAUAUCCUUAUACAUGAGGAUCACCCAUGUUAGCCAUGGGAGAAGGCGCCUAGAAAG | 328 | 24.8 | – | – |
| CGUACUGAAGUGAGGAUAUUGUCUCGGAUACGAAACAAGAAGGCACAUGAGGAUCACCCAUGUAAACAGUACGA | – | – | 17.5 | 14.2 |
| UCAUGUUUAGAGGAUAUGAUUACUCUAGAGUGAUCAGAAGGCUAGACAUGAGGAUCACCCAUGUCAGAACAUGU | – | – | 34.4 | 24.8 |
| UACGACUUCGUAGGAUAUGUAUUUCAUUUCUACAUGAGGAUCACCCAUGUUUGCAUUUUUUUUUGACAGAAGGACGUAAUCGUA | 15.4 | 10.5 | – | – |

| Sequence | apparent Kd [1] [nM] | apparent Kd [2] [nM] | apparent Kd [3] [nM] | apparent Kd [4] [nM] |
| --- | --- | --- | --- | --- |
| AGAAUGGGCGAGAAGGGAGUACAUGAGGAUCACCCAUGUGGUUCAUGGUGCUCAGGAUAUCGAUAGACCAGGGAGCGUCUCUGA | – | – | 30 | 148 |
| UACCUCUCAGGAUAUGAGCAGCAGGACAUGAGGAUCACCCAUGUUAUAUAGGGUCCUGGUUUAGAAGGGAGCGAAU | – | – | 26 | 28.1 |
| GCCGUGAUAGCAGGAUAUGCUCCGGUUGCUCAUACAUGAGGAUCACCCAUGUCACGUGCGGUGGUGCAGAAGGGUUGAAGCGAA | 748 | 219 | – | – |
| CACCAGCGAGGAUAUACACGUGGUCUCCACUCCCGGUGGUAACAUGAGGAUCACCCAUGUAGAAGGCGCAACAU | – | – | 42 | 220 |
| GUACAACAUGAGGAUCACCCAUGUAUAUAUAUACGAGGAUAUGCAUGUACGAAAGUAUAUGCAGAAGGCGUUGUAC | 127 | 30.2 | – | – |
| GUAAAUCAUGUAGGAUAUGCAUGGCGAAGCUACGCAGAAGGACAUGAGGAUCACCCAUGUUAUAGCUACCCGUUACGGUGGCAA | – | – | 100 | 236 |
| UUAGAAUUGCAAGGAUAUCUAAUGUAGAUAGUAAGAGAAGGUGCUUGAUAGUUACAUGAGGAUCACCCAUGUAUUUGGGUUUAU | 395 | 375 | – | – |
| CGCGAACAUGAGGAUCACCCAUGUGGGUGGAACGUAGGAUAUACGUAGGUCUUUAAUACAGUAGAAGGACGUUCGC | 264 | 118 | – | – |
| AAGGAUAGAGGAUAUACAUAGAUACAGAUUCAUGUAGAAUUACAUGAGGAUCACCCAUGUAGAAGGCUAUCCUA | – | – | 635 | 29 |
| AUCAGCUUGACAGGAUAUACAUGUCAGCGAAAGCUGACAAUCUUAAUAACAUGAGGAUCACCCAUGUAGAAGGGUCGAGCUGAU | – | – | 18.1 | 32.4 |
| UUGGUGUACGUAGGAUAUGUAGGAUAUUCCUACAUGAGGAUCACCCAUGUAUGCAUGGAAGAAGGACAGAAGGACGUGCACCAU | 203 | 14 | – | – |
| CGAGCUGCUGUGAGGAUAUACCUAUGGAUACAUGGGUAGAAGGCACAUGAGGAUCACCCAUGUCCUGCAGCUCG | – | – | 43.2 | 273 |
| GGUGAAGCAGGAUAUGUGCCAAUAUACAUGAGGAUCACCCAUGUCAUGUAGGAACUGCGUAUAGAAGGGCUUCACC | – | – | 37.6 | 63.5 |
| GUCGGAAACGACAAGUAGCAAUCGGAGGAUAUUCAUGGAAACAUGAGGAUCACCCAUGUAAAUUGGGAGAAGGCCGAUUGCUAC | 1220 | 93.6 | – | – |
| UGGUACUAGGGAGGAUAUGGGAAGAUACAUGAGGAUCACCCAUGUUUAAGAAUGCCGACAGGCAACUAGAAGGCCCUAGUACCU | 414 | 20.2 | – | – |
| AUCGGUCCGUAGAAGGGUGACAUGAGGAUCACCCAUGUGCCGUGUGCGUUUAUGCCUCCACGGCCACAGGAUAUACGGAGUUGA | 28.2 | 19.1 | – | – |
| UGUCGGAGCACAGGAUAUUACAUGAGGAUCACCCAUGUAUGAACCAAUAGCUGGAAACAGCAAUGUAAGAAGGCUGCUCCGACA | – | – | 5.6 | 5.71 |
| GGGUACAUCGGAGGAUAUCAUGUAAAUACAUGAGGAUCACCCAUGUCAAUGGAGACAUCGGAGAUUGAGAAGGCCGAUGUACCG | 86.1 | 340 | – | – |
| CGUGUUUCGUUGUAACCCAUUUACAUGAGGAUCACCCAUGUAGAGGAUAUAGGUCACCACGGUACCUAGAAGGCUGCAGGUGUG | – | – | 30.3 | 41 |
| AAGUGUGCCUAGGAUAUGUUCGGCCAAGGUCAUACAGAAGGAGGCACAUGAGGAUCACCCAUGUAGUGUCCAAC | – | – | 118 | 29.4 |
| GGUGAGAGCAAGGAUAUGCAGAAGUGAGAAAGUGCAGAAGGUGCUACAUGAGGAUCACCCAUGUUGGAUGUGUU | – | – | 37.1 | 49.1 |
| GCCAUCGUAUGAGGAUAUGGCACCGAAACGGUGCCAGAAGGCAUGUCAAUCGACAUGAGGAUCACCCAUGUGUUAUCGAUGGCA | 305 | 25.1 | – | – |
| CGUAUGUCAGGAUAUGCGUAUGCCGCUCGGGACGAGCGGCAGCAGAAGGGACAUGAGGAUCACCCAUGUUCGGG | – | – | 75 | 72.7 |
| UGGUACUAGGGAGGAUAUGGGAAGAUACAUGAGGAUCACCCAUGUUUAAGAAUGCCGAGAGGCAACGAGAAGGCCCUAGUACCU | 793 | 132 | – | – |
| UUUAUUUUUACAGGAUAUCAUCUAUAUAUCACAUGCACAUGUUUACAUGAGGAUCACCCAUGUUUUGAGAAGGGUAAUGAAACA | 79.6 | 59 | – | – |
| GGGAGACAUGAGGAUCACCCAUGUGAAAACGUGGCAGGAUAUGCAUGGAAACCAUACUGUGCAGAAGGGCCUUGUC | 60.5 | 33.1 | – | – |
| GUCAGCUCGUGAGGAUAUACAACACCGCUUCGGCAGUGUAUUAAGAUCACAUGAGGAUCACCCAUGUAGAAGGCACGAGCUGAU | – | – | 12.9 | 255 |

— the EternaBench riboswitch data
